Consider eleven molecules from PMC4038343 (Biochemistry, 2014).

B1: V domain of the receptor for advanced glycation end products (RAGE) (domain or fragment)
chain: QNITARIGEPLVLKCKGAPKKPPQRLEWKLNTGRTEAWKVLSPQGGGPWDSVARVLPNGSLFLPAVGIQDEGIFRCQAMNRNGKETKSNYRVRVYQIPGKPE

Assay [1] deals with JNK phosphorylation (p-JNK) in A549 cells, effector of RAGE signaling. The assay can be described thus: JNK phosphorylation in A549 cells, Western blot. Particulars: 200 nM (12 μg/mL) MGO-BSA, 7 min, vs unmodified BSA. The format is cell-based, human.
Assay [2] concerns the target T1, V domain of RAGE (Homo sapiens, UniProt Q15109). The experiment in a line: Binding of arginine to the V domain. The settings on record: method not stated.
The test system of the next assay is RAGE. The settings on record: cited from earlier work.
Assay [3] deals with T1, V domain of RAGE. The experiment in a line: ELISA-based competition with MGO-BSA for the V domain. The format is binding. The settings on record: 1 μM V domain.
Assay [4] addresses T1, V domain of RAGE. The assay can be described thus: NMR solution structure of MG-H1–V domain complex. The format is binding. In short, it runs like this: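 Samples of 500 μM [U-13C,15N] V domain, free and with 1 mM unlabeled hydroimidazolone ligand, in pH 6.5 phosphate, 100 mM NaCl, 0.02% NaN3, 90% H2O/10% D2O. 3D 15N- and 13C-edited and 15N-edited/13C-filtered NOESY-HSQC. CYANA calculation: 986 intramolecular and five intermolecular distance restraints (intermolecular upper limits 6 Å), 150 TALOS torsion pairs, 38 H-bond restraints, one disulfide. 20 best structures kept.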

The target of assay [5] is T1, V domain of RAGE. The experiment in a line: Fluorescence titration, native tryptophan fluorescence of wild-type V domain. The format is binding. Particulars: pH 6.5, 25 °C. In short, it runs like this: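 Wild-type RAGE V domain: expressed in E. coli BL21(DE3) Codon+, purified on Ni-NTA, His tag removed by thrombin. 100 nM protein in 10 mM phosphate pH 6.5 with 100 mM NaCl, at 25 °C in a stirred cuvette. Test compound titrated from 5 nM to 10 μM in 11 steps. Tryptophan emission excited at 295 nm, reference titrations subtracted, dilution-corrected. Kd from single-site binding isotherm fit.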

Assay [6] addresses methylglyoxal-modified bovine serum albumin (bovine, UniProt P02769 25-607, methylglyoxal-modified, contains hydroimidazolones; sites and number not stated). The assay can be described thus: ELISA. In general terms: ELISA stands for enzyme-linked immunosorbent assay.
The target of assay [7] is B1. The assay can be described thus: other fluorescence titration.

Entries after “also recorded” stand apart in the source; their conditions may differ. Square brackets hold non-standard residues; d marks the D form. Ends that are not written are not given here.

Sequence of methylglyoxal-modified bovine serum albumin (P02769 25-607): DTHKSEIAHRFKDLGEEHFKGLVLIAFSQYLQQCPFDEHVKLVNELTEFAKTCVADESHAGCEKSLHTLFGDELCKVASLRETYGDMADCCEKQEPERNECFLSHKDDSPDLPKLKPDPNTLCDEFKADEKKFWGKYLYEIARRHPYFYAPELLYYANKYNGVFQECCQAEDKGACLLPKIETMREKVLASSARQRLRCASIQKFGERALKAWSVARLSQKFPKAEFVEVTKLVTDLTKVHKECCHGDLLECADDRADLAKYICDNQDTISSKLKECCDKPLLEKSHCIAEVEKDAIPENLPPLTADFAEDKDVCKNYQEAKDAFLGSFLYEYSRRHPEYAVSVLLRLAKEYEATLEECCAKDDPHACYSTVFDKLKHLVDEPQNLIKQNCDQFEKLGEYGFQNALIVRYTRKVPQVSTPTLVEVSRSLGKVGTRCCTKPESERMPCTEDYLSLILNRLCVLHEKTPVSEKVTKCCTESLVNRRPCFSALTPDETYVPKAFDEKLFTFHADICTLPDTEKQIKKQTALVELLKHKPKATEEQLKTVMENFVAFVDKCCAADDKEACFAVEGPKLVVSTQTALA

Consider “MGO-BSA: methylglyoxal-modified bovine serum albumin, prepared according to the method of Ahmed et al.”, for which the JNK phosphorylation entry in assay [1] is listed as “increase in the level of phosphorylation of JNK; also recorded: increases JNK phosphorylation (p-JNK) relative to that with BSA alone”. On to `N=C(N)NCCC[C@H](N)C(=O)O` [arginine], for which the “binding to the V domain” value on V domain of RAGE [2] is recorded as “did not detect any binding”.

In the case of `N[C@@H](CCCCNCC(=O)O)C(=O)O` [CML, N^ε-carboxymethyl-lysine], the “binding to RAGE of free AGE adducts of lysine” value in the assay on RAGE is listed as “do not bind to RAGE”. As for `CC(NCCCC[C@H](N)C(=O)O)C(=O)O` (stereo partly drawn) [CEL, N^ε-carboxyethyl-lysine], the “binding to RAGE of free AGE adducts of lysine” value in the assay on RAGE was “do not bind to RAGE”. Consider `CC1N=C(N)N(CCCC(N)C(=O)O)C1=O` (stereo not drawn) [MG-H3, 5-(2-amino-4-hydro-4-methyl-5-imidazolon-1-yl)norvaline], for which, at V domain of RAGE [3], the “blocking of MGO-BSA binding to the V domain” value (“blocking of MGO-BSA binding” below) is on record as “can successfully block binding of MGO-BSA to the V domain”. Consider `CC1NC(NCCC[C@H](N)C(=O)O)=NC1=O` (stereo partly drawn) [MG-H1, N^δ-(5-hydro-5-methyl-4-imidazolon-2-yl)ornithine], for which the “size of MG-H1 binding site” value at V domain of RAGE [4] (NMR solution structure of MG-H1–V domain complex) turned out to be 80 Å^2. Moreover, the “blocking of MGO-BSA binding” value at V domain of RAGE [3] was “can successfully block binding of MGO-BSA to the V domain”. As for `CC1N=C(NCCCC(N)C(=O)O)NC1=O` [(R)-epimer of MG-H1], on V domain of RAGE [4] (NMR solution structure, ligand racemic mixture of (R)- and (S)-epimers), the “stereospecific fit into the MG-H1–V domain binding site” value is given as “Only the (R)-epimer of MG-H1 can be fit into the MG-H1–V domain binding site”. For `N[C@@H](CCCNC1=NC(=O)CN1)C(=O)O` [G-H1, N^δ-(5-hydro-4-imidazolon-2-yl)ornithine], the “affinity for the V domain (in words)” value on V domain of RAGE [5] is “comparable to that of the MG-Hs”. For `CC1C(=O)N=C(N)N1CCCC(N)C(=O)O` (stereo not drawn) [MG-H2, 5-(2-amino-5-hydro-5-methyl-4-imidazolon-1-yl)norvaline], the “blocking of MGO-BSA binding” value at V domain of RAGE [3] is listed as “can successfully block binding of MGO-BSA to the V domain”.

As to B1, the binding result in assay [6] is on record as “binds”.

As a reminder, the Kd is the equilibrium constant for the complex coming apart. Low readings indicate tighter binding, high ones weaker binding. The molecule ALT[MG‑H1]EYTG [ALT(MG-H1)EYTG, synthetic MG-H1-containing peptide] returned a Kd in assay [7] of 44 ± 6 nM.
